Experimental data from ChEMBL document CHEMBL5376024, “Small molecule WDR5 inhibitors down-regulate lncRNA expression” (RSC Med Chem, 2024).
Activity calls are given as the source filed them. The calls are words filed in the database; no cut-off is given here.

Columns and labels:
Type in all cases: cell-based
U2OS [1] = assay: Inhibition of HOTTIP-WDR5 complex formation in human U2OS cells at 10 uM by in vitro RNA immunoprecipitation assay
Method in brief: (§1)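 RIP assay on purified FLAG-WDR5 loaded at 0.2 mg/mL onto anti-FLAG magnetic beads (Buffer C with 0.1% IGEPAL, 0.1% BSA, 10 µg/mL yeast tRNA; 4 °C, 3 h). The beads were then given 1 µg of U-2 OS total RNA (TRIzol) with or without inhibitor, in 0.1% DMSO in RIP buffer (Tris pH 7.5, KCl, EDTA, RNasin), for 1 h at rt. RNA was read by RT-qPCR as percentage enrichment against a 50% input.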

U2OS [2] = assay: Inhibition of HOXC13-AS-WDR5 complex formation in human U2OS cells at 10 uM by in vitro RNA immunoprecipitation assay; method in brief: as §1
MDA-MB-231 [3] = assay: Inhibition of IncRNA-WDR5 complex in human MDA-MB-231 cells assessed as downregulation of HOTTIP expression measured at 10 uM after 1 day by RT-qPCR analysis
Method in brief: (§2)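 MDA-MB-231 cells (DMEM, 10% FBS, 37 °C, 5% CO2) were seeded in 12-well plates at 1×10^5 cells/well for 1-day runs or 5×10^4 cells/well for 3-day runs. After one day the medium was replaced with medium holding compound (1, 5 or 10 µM) or 0.1% DMSO blank. Total RNA was extracted with TRIzol and analysed by RT-qPCR. Fold change was calculated by 2^-ΔΔCt against GAPDH and the blank. Values are means of individual bioreplicates ± SD.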

MDA-MB-231 [4] = assay: Inhibition of IncRNA-WDR5 complex in human MDA-MB-231 cells assessed as downregulation of HOTTIP expression measured at 10 uM after 3 days by RT-qPCR analysis; conditions: time 3.0 day; method in brief: as §2
MDA-MB-231 [5] = assay: Inhibition of IncRNA-WDR5 complex in human MDA-MB-231 cells assessed as downregulation of FOXD3-AS1 expression measured at 10 uM after 1 to 3 days by RT-qPCR analysis; conditions: time 1-3 day; method in brief: as §2

Structure (SMILES) | inhibition (U2OS [1]) | inhibition (U2OS [2]) | inhibition (MDA-MB-231 [3]) | inhibition (MDA-MB-231 [4]) | inhibition (MDA-MB-231 [5])
CN1CCN(c2ccc(-c3cccc(CN4CCOCC4)c3)cc2NC(=O)c2c[nH]c(=O)cc2C(F)(F)F)CC1 | inactive | inactive | Active | – | –
CNC(=O)c1cc(C2(C#N)CCC2)cc(NS(=O)(=O)c2cc(Br)cc(Cl)c2O)c1O | Active | Active | inactive | Active | inactive
